Assay results taken from ChEMBL document CHEMBL1137689, “Amines and oximes derived from deoxybenzoins as Helicobacter pylori urease inhibitors” (Eur J Med Chem, 2009).
Activity calls are given as the source filed them. No cut-off for these calls is given here.

Target: Urease subunit alpha/Urease subunit beta (Helicobacter pylori (strain ATCC 700392 / 26695) (Campylobacterpylori)) (UniProt P69996+P14916)
Experiment: Inhibition of Helicobacter pylori ATCC 43504 urease assessed as ammonia production at 400 ug/mL by indophenol method
Method in brief: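 Crude urease prepared from H. pylori ATCC 43504 grown 24 h at 37 °C in brucella broth with 10% heat-inactivated horse serum, microaerobic (5% O2, 10% CO2, 85% N2). Cells washed in PBS pH 7.4, stored -80 °C; urease in equal-volume glycerol kept at 4 °C. Enzyme (4U) preincubated with compound 3 h at room temperature; ammonia production read by indophenol method; percent inhibition.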

Urease subunit alpha/Urease subunit beta (Helicobacter pylori (strain ATCC 700392 / 26695) (Campylobacterpylori)), sequence (P14916 whole entry, looked up): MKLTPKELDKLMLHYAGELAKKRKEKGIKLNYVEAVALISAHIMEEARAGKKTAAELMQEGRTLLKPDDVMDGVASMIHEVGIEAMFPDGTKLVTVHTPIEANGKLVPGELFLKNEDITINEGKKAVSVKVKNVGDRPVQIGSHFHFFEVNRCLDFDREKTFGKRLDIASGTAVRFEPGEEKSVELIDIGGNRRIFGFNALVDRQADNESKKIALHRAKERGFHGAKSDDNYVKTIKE
Urease subunit alpha/Urease subunit beta (Helicobacter pylori (strain ATCC 700392 / 26695) (Campylobacterpylori)), sequence (P69996 whole entry, looked up): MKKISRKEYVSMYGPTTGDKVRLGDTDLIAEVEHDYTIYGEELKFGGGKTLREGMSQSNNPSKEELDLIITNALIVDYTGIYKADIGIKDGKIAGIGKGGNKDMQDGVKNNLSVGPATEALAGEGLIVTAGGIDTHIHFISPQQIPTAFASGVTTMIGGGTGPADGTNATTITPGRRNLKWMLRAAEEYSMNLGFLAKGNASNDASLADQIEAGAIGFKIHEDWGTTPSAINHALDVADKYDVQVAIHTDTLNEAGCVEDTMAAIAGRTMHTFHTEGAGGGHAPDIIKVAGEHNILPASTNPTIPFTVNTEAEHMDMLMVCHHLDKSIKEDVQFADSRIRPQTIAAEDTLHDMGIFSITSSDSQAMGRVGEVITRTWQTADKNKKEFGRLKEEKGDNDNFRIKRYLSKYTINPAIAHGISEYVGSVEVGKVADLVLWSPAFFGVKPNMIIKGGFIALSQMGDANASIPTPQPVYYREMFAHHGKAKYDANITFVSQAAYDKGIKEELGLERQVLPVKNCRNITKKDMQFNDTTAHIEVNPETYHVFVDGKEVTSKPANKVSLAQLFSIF

SMILES | inhibition
O/N=C(\Cc1ccc(O)cc1)c1c(O)cc(O)cc1O | 13%
COc1cc(O)c(/C(Cc2ccc(OO)cc2)=N/O)c(OC)c1 | 15%
O=C(Cc1ccc(F)cc1)c1ccc(O)c(O)c1O | 44%
O/N=C(/Cc1ccc(F)cc1)c1ccc(O)cc1O | 23%
NC(Cc1ccc(F)cc1)c1ccc(O)cc1O (stereo unspecified) | 48%
O=C(Cc1ccc(F)cc1)c1ccc(O)cc1O | 16%
COc1cc(O)c(C(=O)Cc2ccc(OO)cc2)c(OC)c1 | inactive
COc1c(O)cc(O)c(/C(Cc2ccc(O)cc2)=N/O)c1O | 38%
COc1ccc(C/C(=N\O)c2ccc(O)cc2O)cc1 | 36%
NC(Cc1ccc(O)cc1)c1ccc(O)c(O)c1O (stereo unspecified) | 97.3%
O=C(Cc1ccc([N+](=O)[O-])cc1)c1ccc(O)cc1O | inactive
O=C(Cc1ccc(O)cc1)c1c(O)cc(O)cc1O | inactive
COc1ccc(CC(N)c2ccc(O)cc2O)cc1 (stereo unspecified) | 73%
NC(Cc1ccc(O)cc1)c1c(O)cc(O)cc1O (stereo unspecified) | 28%
COc1ccc(CC(=O)c2ccc(OC)c(OC)c2OC)cc1 | inactive
COc1ccc(C/C(=N/O)c2ccc(OC)c(OC)c2OC)cc1 | inactive
O/N=C(\Cc1ccc(F)cc1)c1ccc(O)c(O)c1O | 55%
O=[N+]([O-])c1ccc(C/C(=N/O)c2ccc(O)cc2O)cc1 | inactive
COc1ccc(CC(=N)c2ccc(OC)c(OC)c2OC)cc1 | 11%
O/N=C(\Cc1ccc(O)cc1)c1ccc(O)c(O)c1 | 62%
NC(Cc1ccc([N+](=O)[O-])cc1)c1ccc(O)cc1O (stereo unspecified) | inactive
NC(Cc1ccc(F)cc1)c1ccc(O)c(O)c1O (stereo unspecified) | 80%
COc1cc(O)c(C(N)Cc2ccc(OO)cc2)c(OC)c1 (stereo unspecified) | inactive
O/N=C(/Cc1ccc(O)cc1)c1ccc(O)c(O)c1O | 73%

Target: Urease subunit alpha/Urease subunit beta (Helicobacter pylori (strain ATCC 700392 / 26695) (Campylobacterpylori), UniProt P69996)
Experiment: Inhibition of Helicobacter pylori ATCC 43504 urease assessed as ammonia production by indophenol method
Method in brief: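 Crude urease from H. pylori cells, grown 24 h at 37 °C microaerobically (5% O2, 10% CO2, 85% N2) in brucella broth with 10% heat-inactivated horse serum. Cells were washed in PBS pH 7.4 and stored at -80 °C; the extract was kept 1:1 in glycerol at 4 °C. Enzyme (4U) was preincubated with compound 3 h at room temperature. Percent inhibition was screened at 400 µg/mL; IC50 also determined.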

Urease subunit alpha/Urease subunit beta, sequence (P69996 whole entry): as the sequence (P69996 whole entry, looked up) above
Urease subunit alpha/Urease subunit beta, sequence (P14916 whole entry, further chain): as the sequence (P14916 whole entry, looked up) above

SMILES | IC50 [µM]
CC(=O)NO [ACETOHYDROXAMIC ACID] | 11
NC(Cc1ccc(O)cc1)c1ccc(O)c(O)c1O (stereo unspecified) | 47
